Laboratory results taken from publication PMC7081261 (ACS Omega, 2020).

Test system: DU-145 prostate carcinoma cells
Test: MTT cell viability assay
Type: cell-based
Settings: 24 h
Summary of the method: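 DU-145 prostate carcinoma cells grown at 37 °C, 5% CO2, then seeded at 1.5 × 10^5 cells per well. Test compound dilution series (10–500 μg/mL) prepared in RPMI-1640 and applied for 24 h; viability read by MTT, expressed as IC50. Elevated-Zn2+ conditions: medium adjusted with 50 μM ZnCl2. DTNB conditions: cells preincubated 1 h in RPMI-1640 with 2.5 mM DTNB, and dilution series supplemented with 1 mM DTNB during the 24 h exposure.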

| Substance | cytotoxicity against DU-145 cells (in words) (elevated Zn2+ (50 μM ZnCl2), no DTNB) | cytotoxicity against DU-145 cells (in words) (normal Zn2+ conditions (no ZnCl2 added)) | cytotoxicity against DU-145 cells (in words) (Zn2+ condition not stated) |
| --- | --- | --- | --- |
| (GHHPG)2 | No activity | No activity | – |
| H2N-EAEAEA-SS-(Ac)CAhxGHHPHGHHPH-amide (disulfide) [(EA)3-thiol] | – | – | no activity |
